Assay results reported in ChEMBL document CHEMBL4004787, “Polyoxygenated Cyclohexenes and Other Constituents of Cleistochlamys kirkii Leaves” (J Nat Prod, 2017).
pIC50: −log10 of the molar value. Active and inactive are the calls of the source. No cut-off for these calls is given here.

Key:
Krebs2 = assay: Inhibition of cap/HCV-mediated translation in mouse Krebs2 cell free extract expressing FF/HCV/IRES-Ren mRNA reporter transcript assessed as reduction in luciferase production at 20 uM after 60 mins; format: functional
Method in brief: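 Krebs-2 in vitro translation extracts programmed with bicistronic firefly-HCV IRES-Renilla luciferase mRNA. Compounds at 10 mM DMSO stock, diluted to 200 μM in water before addition. Reactions incubated 60 min at 30 °C, then both luciferase activities read. Firefly signal reports cap-dependent translation; Renilla signal reports HCV IRES translation.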

HEK293 = assay: Growth inhibition of HEK293 cells after 72 hrs by PrestoBlue staining based fluorescence assay; format: cell-based; conditions: Homo sapiens, HEK293, 72 h
Method in brief: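 HEK293 cytotoxicity IC50s: percent inhibition plotted against log dose and fitted by nonlinear regression (variable slope). Experiments run in triplicate (n = 3).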

[1] = Selectivity index, ratio of IC50 for HEK293 cells to IC50 for chloroquine-sensitive Plasmodium falciparum 3D7 infected in human RBC; format: toxicity; conditions: HEK293 cells versus Plasmodium falciparum 3D7 in human RBC, read-out: Ratio IC50
Method in brief: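 Selectivity index computed as the HEK293 IC50 divided by the P. falciparum 3D7 IC50, compared against puromycin as a nonselective standard.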

[2] = Selectivity index, ratio of growth inhibitory effect against HEK293 cells at 20 uM to IC50 for chloroquine-sensitive Plasmodium falciparum 3D7 infected in human RBC; format: toxicity, cell-based; conditions: HEK293 cells versus Plasmodium falciparum 3D7 in human RBC, read-out: Selectivity Index
[3] = Growth inhibition of HEK293 cells at 20 uM after 72 hrs by PrestoBlue staining based fluorescence assay relative to control; format: cell-based; conditions: human, read-out: GI
Plasmodium falciparum [4] = assay: Antimalarial activity against chloroquine-sensitive Plasmodium falciparum 3D7 infected in human RBC after 72 hrs by DAPI staining based confocal microscopic method; format: functional; conditions: 3D7, 72 h
Method in brief: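 Triplicate runs, n = 3. Percent inhibition plotted against log dose, and IC50 fitted by nonlinear regression with variable slope. An initial single-point screen was run at 20 μM final concentration.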

MDA-MB-231 = assay: Growth inhibition of human MDA-MB-231 cells after 72 hrs by alamar blue assay; format: functional, cell-based; conditions: MDA-MB-231, 72 h
Method in brief: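 MDA-MB-231 cells grown in DMEM with 10% FBS, 2 mM L-glutamine, penicillin and streptomycin at 37 °C, 5% CO2. Seeded at 10 000 cells/well, preincubated 24 h, then exposed to 100−0.1 μg/mL for 72 h; vehicle 0.1% or 1.0% DMSO. Alamar Blue read by absorbance at 570 nm (600 nm reference). Six replicates, expressed as % of vehicle control.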

Plasmodium falciparum [5] = assay: Growth inhibition of chloroquine-sensitive Plasmodium falciparum 3D7 infected in human RBC at 40 uM after 72 hrs by DAPI staining based confocal microscopic method relative to control; format: functional; conditions: 3D7, 72 h, read-out: GI
Plasmodium falciparum [6] = assay: Growth inhibition of chloroquine-sensitive Plasmodium falciparum 3D7 infected in human RBC at 20 uM after 72 hrs by DAPI staining based confocal microscopic method relative to control; format: functional; conditions: 3D7, 72 h, read-out: GI
Plasmodium falciparum [7] = assay: Antimalarial activity against chloroquine-resistant Plasmodium falciparum Dd2 infected in human RBC after 72 hrs by DAPI staining based confocal microscopic method; format: functional; conditions: Dd2, 72 h
Method in brief: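 Triplicate runs, n = 3. Percent inhibition plotted against log dose, and IC50 fitted by nonlinear regression with variable slope. […] An initial single-point screen was run at 20 μM final concentration.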

[8] = Growth inhibition of HEK293 cells at 40 uM after 72 hrs by PrestoBlue staining based fluorescence assay relative to control; format: cell-based; conditions: human, read-out: GI
Plasmodium falciparum [9] = assay: Growth inhibition of chloroquine-resistant Plasmodium falciparum Dd2 infected in human RBC at 40 uM after 72 hrs by DAPI staining based confocal microscopic method relative to control; format: functional; conditions: Dd2, 72 h, read-out: GI
Method in brief: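 Percentage growth inhibition was read at 40 μM, a single concentration. The value is the mean of at least two independent measurements.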

Structure (SMILES)	inhibition (Krebs2)	pIC50 (Plasmodium falciparum [4])	pIC50 (MDA-MB-231)	inhibition of growth at 40 µM (Plasmodium falciparum [5]) [%]	also measured
CC(=O)OC[C@]1(O)[C@H](OC(=O)c2ccccc2)C=C[C@@H](OC(C)=O)[C@@H]1O	inactive	–	–	–	–
COc1ccc2nc3cc(Cl)ccc3c(Nc3cc(CN4CCCC4)c(O)c(CN4CCCC4)c3)c2n1 [PYRONARIDINE]	–	–	–	–	pIC50 (HEK293): 5.74; selectivity ratio [1]: 494
C[C@H]1[C@H](OC(=O)CCC(=O)O)O[C@@H]2O[C@@]3(C)CC[C@H]4[C@H](C)CC[C@@H]1[C@@]24OO3 [ARTESUNATE]	–	9.32	–	–	selectivity ratio at 20 µM [2]: > 22; inhibition at 72 h, 20 µM [3]: 75%
CC(=O)O[C@H]1C=C[C@H](O)[C@@](O)(COC(=O)c2ccccc2)[C@@H]1OC(C)=O	inactive	–	5.57	54	–
CC(=O)O[C@@H]1C=C[C@H](O)[C@@H](OC(C)=O)/C1=C/OC(=O)c1ccccc1	inactive	6.21	6.54	–	inhibition of growth at 20 µM (Plasmodium falciparum [6]): ≥ 90%; pIC50 (HEK293): 5.62; selectivity ratio [1]: 4; pIC50 (Plasmodium falciparum [7]): 5.47
C[C@H]1[C@@H](O)O[C@@H]2O[C@@]3(C)CC[C@H]4[C@H](C)CC[C@@H]1[C@@]24OO3 [ARTENIMOL]	–	9.96	–	–	selectivity ratio at 20 µM [2]: > 22; inhibition at 72 h, 20 µM [3]: 50%; pIC50 (Plasmodium falciparum [7]): 9.82
O=C1C=C/C(=C/[C@@H](O)COC(=O)c2ccccc2)O1	–	–	6.62	92	–
CC(=O)O[C@H]1C=C[C@H](Cl)[C@@](O)(COC(=O)c2ccccc2)[C@@H]1O	inactive	–	6.92	72	–
O=Cc1cccc(O)c1 [3-HYDROXYBENZALDEHYDE]	inactive	–	5.09	25	–
CCc1nc(N)nc(N)c1-c1ccc(Cl)cc1 [PYRIMETHAMINE]	–	–	–	–	pIC50 (HEK293): 5.38
O=C(OCc1cc(O)ccc1O)c1ccccc1	–	–	7.05	67	–
CC(=O)O[C@@H]1C=C[C@@H](OC(=O)c2ccccc2)[C@@](O)(COC(=O)c2ccccc2)[C@H]1OC(C)=O	inactive	–	5.68	99	–
CC(=O)OC(OC(=O)c1ccccc1)C1=CC=C[C@H](O)[C@H]1OC(C)=O (stereo partly drawn)	–	5.92	6.54	–	inhibition of growth at 20 µM (Plasmodium falciparum [6]): ≥ 90%; pIC50 (HEK293): 5.44; selectivity ratio [1]: 3; pIC50 (Plasmodium falciparum [7]): 5.66
CC(=O)O[C@H]1C=C[C@H](Cl)[C@](O)(COC(=O)c2ccccc2)[C@@H]1O	inactive	–	6.35	95	–
CC(=O)O[C@H](OC(=O)c1ccccc1)[C@@]12C=C[C@@H](c3ccc(C=O)cc31)[C@H](O)[C@H]2OC(C)=O	–	–	–	98	–
CC(=O)O[C@@H]1C=C[C@H](O)[C@@H](O)/C1=C/OC(=O)c1ccccc1	inactive	6.70	7.52	–	inhibition of growth at 20 µM (Plasmodium falciparum [6]): ≥ 90%; pIC50 (HEK293): 5.57; selectivity ratio [1]: 14; pIC50 (Plasmodium falciparum [7]): 6.32
CC(=O)O[C@H](/C=C1/C=CC(=O)O1)COC(=O)c1ccccc1	inactive	5.18	–	–	inhibition at 72 h, 40 µM [8]: 100%; inhibition of growth at 40 µM (Plasmodium falciparum [9]): 100%; inhibition of growth at 20 µM (Plasmodium falciparum [6]): ≥ 90%
COc1ccc(C[C@H](N)C(=O)N[C@H]2[C@@H](O)[C@H](n3cnc4c(N(C)C)ncnc43)O[C@@H]2CO)cc1 [PUROMYCIN]	–	7.64	–	–	selectivity ratio [1]: 15.9
